Measured values taken from ChEMBL document CHEMBL1221323, “Iodination of verapamil for a stronger induction of death, through GSH efflux, of cancer cells overexpressing MRP1” (Bioorg Med Chem, 2010).

Tests used:
BHK-21 [1] = experiment: Cytotoxicity against hamster BHK21 cells expressing MRP1 after 96 hrs by MTT assay; format: functional, cell-based; details: Mesocricetus auratus, BHK-21, 96 h
In short: (§1)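 Cells plated at 1.0 × 10⁴/well and grown 17 h, then exposed to compound diluted in complete medium (0.5% DMSO) for 96 h at 37 °C, 5% CO₂. MTT at 0.5 mg/mL added for 4 h, dye removed, formazan dissolved in isopropanol, absorbance read at 570 nm. IC50 taken from sigmoidal fits of triplicate dose–response curves.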

BHK-21 [2] = experiment: Cytotoxicity against hamster BHK21 cells after 96 hrs by MTT assay; format: functional, cell-based; details: Mesocricetus auratus, BHK-21, 96 h; in short: as §1
[3] = biological target: T1, Multidrug resistance-associated protein 1 (Homo sapiens, UniProt P33527); experiment: Inhibition of MRP1 expressed in hamster BHK21 cells assessed as reduction of GSH efflux at 5 uM after up to 50 to 60 mins; format: cell-based; details: bhk-21, 5 µM
T1 sequence (P33527 whole entry): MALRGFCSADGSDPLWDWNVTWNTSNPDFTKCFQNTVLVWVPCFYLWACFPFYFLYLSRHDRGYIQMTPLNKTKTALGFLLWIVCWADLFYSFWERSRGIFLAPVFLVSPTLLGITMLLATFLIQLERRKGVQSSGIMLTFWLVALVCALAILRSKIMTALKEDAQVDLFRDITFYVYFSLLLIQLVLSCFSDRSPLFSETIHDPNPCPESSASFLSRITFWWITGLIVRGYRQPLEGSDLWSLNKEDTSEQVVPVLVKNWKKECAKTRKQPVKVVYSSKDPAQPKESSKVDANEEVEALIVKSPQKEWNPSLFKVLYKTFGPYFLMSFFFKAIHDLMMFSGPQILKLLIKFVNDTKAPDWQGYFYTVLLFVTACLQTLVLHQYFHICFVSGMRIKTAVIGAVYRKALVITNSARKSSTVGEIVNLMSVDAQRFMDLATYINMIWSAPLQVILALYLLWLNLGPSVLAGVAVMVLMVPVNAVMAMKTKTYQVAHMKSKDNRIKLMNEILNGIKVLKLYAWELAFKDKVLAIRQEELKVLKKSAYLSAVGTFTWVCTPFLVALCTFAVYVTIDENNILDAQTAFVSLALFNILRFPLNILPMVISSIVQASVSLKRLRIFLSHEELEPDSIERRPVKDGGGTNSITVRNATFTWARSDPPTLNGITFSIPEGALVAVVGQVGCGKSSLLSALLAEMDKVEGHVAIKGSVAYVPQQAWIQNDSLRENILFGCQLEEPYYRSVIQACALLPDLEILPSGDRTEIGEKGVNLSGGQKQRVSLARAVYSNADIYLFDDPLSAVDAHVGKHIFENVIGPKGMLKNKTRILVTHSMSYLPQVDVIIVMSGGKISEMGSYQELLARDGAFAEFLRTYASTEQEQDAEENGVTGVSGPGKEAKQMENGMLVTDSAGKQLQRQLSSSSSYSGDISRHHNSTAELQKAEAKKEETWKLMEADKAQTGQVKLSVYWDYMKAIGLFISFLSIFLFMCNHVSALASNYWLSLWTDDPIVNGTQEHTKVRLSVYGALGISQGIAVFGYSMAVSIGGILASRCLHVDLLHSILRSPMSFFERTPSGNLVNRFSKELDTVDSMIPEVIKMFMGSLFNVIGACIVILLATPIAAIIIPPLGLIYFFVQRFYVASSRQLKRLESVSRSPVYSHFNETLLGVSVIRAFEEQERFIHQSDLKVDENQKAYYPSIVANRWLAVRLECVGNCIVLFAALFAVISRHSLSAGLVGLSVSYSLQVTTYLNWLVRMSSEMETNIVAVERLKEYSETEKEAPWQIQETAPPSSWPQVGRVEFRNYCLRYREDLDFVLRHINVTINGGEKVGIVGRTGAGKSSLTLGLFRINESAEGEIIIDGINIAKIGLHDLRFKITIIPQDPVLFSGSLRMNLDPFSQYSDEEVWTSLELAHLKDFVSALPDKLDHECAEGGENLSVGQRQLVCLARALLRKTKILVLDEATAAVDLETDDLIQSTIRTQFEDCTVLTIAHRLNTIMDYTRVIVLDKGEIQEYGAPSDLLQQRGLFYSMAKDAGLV
In short: (§2)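 Cells from the MRP1-transfected BHK-21 line (kept under methotrexate) were seeded at 1.0 × 10⁵/well, grown 17 h, then given 5 µM compound (DMSO ≤0.5%) for 10–120 min. Cells were washed in cold PBS and lysed in 0.1% Triton X-100. Total glutathione was measured by DTNB/NADPH/GSH reductase recycling (A412 kinetic, 2 min) and normalized to Bradford protein. Residual GSH is expressed as % of untreated cells; time to 50% loss is reported; triplicates.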

[4] = biological target: T1, Multidrug resistance-associated protein 1; experiment: Inhibition of MRP1 expressed in hamster BHK21 cells assessed as reduction of GSH efflux at 5 uM after up to 120 mins; format: cell-based; details: bhk-21, 2 h; in short: as §2

inhibition (INH) [3] | inhibition (INH) [4] | Structure (SMILES) | IC50 (BHK-21 [1]) [µM] | IC50 (BHK-21 [2]) [µM]
– | – | COc1ccc(C(C#N)(CCCN(C)Cc2cc(I)c(O)c(I)c2)C(C)C)cc1OC (configuration not stated) | 6.6 | 27.4
Not Active | – | COc1ccc(C(C#N)(CCCN(C)CCCc2ccc(O)cc2)C(C)C)cc1OC (configuration not stated) | 20.9 | ≥ 100
– | – | COc1ccc(C(C#N)(CCCN(C)CCCc2ccc(O)c(I)c2)C(C)C)cc1OC (configuration not stated) | 9.3 | 9.4
– | – | COc1ccc(C(C#N)(CCCN(C)CCCc2cc(I)c(O)c(I)c2)C(C)C)cc1OC (configuration not stated) | 6 | 33.1
Not Active | – | COc1ccc(C(C#N)(CCCN(C)Cc2ccc(O)cc2)C(C)C)cc1OC (configuration not stated) | 6.6 | 28.5
– | – | COc1ccc(C(C#N)(CCCN(C)Cc2ccc(O)c(I)c2)C(C)C)cc1OC (configuration not stated) | 13 | 14.1
– | – | COc1ccc(C(C#N)(CCCNCCc2ccc(O)cc2)C(C)C)cc1OC (configuration not stated) | 38.1 | ≥ 100
– | – | COc1ccc(C(C#N)(CCCNCCc2ccc(O)c(I)c2)C(C)C)cc1OC (configuration not stated) | 0.78 | 14.2
– | – | COc1ccc(C(C#N)(CCCNCCc2cc(I)c(O)c(I)c2)C(C)C)cc1OC (configuration not stated) | 1.96 | 13.8
– | Not Active | COc1ccc(CCN(C)CCCC(C#N)(c2ccc(OC)c(OC)c2)C(C)C)cc1 (configuration not stated) | 17.2 | 33.6
– | Not Active | COc1ccc(CCN(C)CCCC(C#N)(c2ccc(OC)c(OC)c2)C(C)C)cc1I (configuration not stated) | 4.7 | 13
– | Not Active | COc1ccc(C(C#N)(CCCN(C)CCc2cc(I)c(OC)c(I)c2)C(C)C)cc1OC (configuration not stated) | 1.7 | 8.9
– | – | COc1ccc(C(C#N)(CCCN(C)CCc2ccc(O)cc2)C(C)C)cc1OC (configuration not stated) | 11.7 | 55.9
– | – | COc1ccc(C(C#N)(CCCN(C)CCc2ccc(O)c(I)c2)C(C)C)cc1OC (configuration not stated) | 8.6 | 32.8
– | – | COc1ccc(C(C#N)(CCCN(C)CCc2cc(I)c(O)c(I)c2)C(C)C)cc1OC (configuration not stated) | 1.1 | 54.7
– | – | COc1ccc(CCN(C)CCCC(C#N)(c2ccc(OC)c(OC)c2)C(C)C)cc1OC (configuration not stated) [VERAPAMIL] | 10.6 | ≥ 100
